Format in all cases: functional
One experiment relates to Klebsiella pneumoniae. The experiment in a line: Antibacterial activity against Klebsiella pneumoniae. Summed up:
(§1)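 Broth microdilution MIC in Mueller Hinton broth, 96-well plates. Strains from departmental collection, kept on nutrient agar slants at 37 °C, purity checked before testing. Starting inoculum 1–5 · 10³ cells/ml. Plates incubated 24 h at 37 °C in a moist chamber, then absorbance read at 492 nm. MIC taken as 90% growth inhibition relative to growth control.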

The next experiment deals with Pseudomonas aeruginosa. The experiment in a line: Antibacterial activity against Pseudomonas aeruginosa. Summed up:
as §1

Another experiment deals with Staphylococcus aureus. The experiment in a line: Antibacterial activity against Staphylococcus aureus. Summed up:
as §1

The next experiment concerns Enterococcus faecalis. The experiment in a line: Antibacterial activity against Streptococcus faecalis. The procedure, abridged:
as §1

For a further experiment, the system named is Escherichia coli. The experiment in a line: Antibacterial activity against Escherichia coli. Summed up:
as §1

In brackets after ≈: the same amount, converted by molar mass. Where only a bound is given, the exact number is not on record here.

These results are taken from ChEMBL document CHEMBL1137433, “Synthesis and antibacterial evaluation of ureides of Baylis-Hillman derivatives” (2006).

What is called MIC is the smallest concentration in the dilution series that meets the test's criterion for growth inhibition. Lower therefore signals a more susceptible organism. For the compound `N=c1c(Cc2ccccc2)c[nH]c(=O)n1-c1ccc(Cl)cc1Cl`, the minimum inhibitory concentration (MIC) against Klebsiella pneumoniae turned out to be 50 µg/mL (≈ 144 µM); with Pseudomonas aeruginosa it was 50 µg/mL (≈ 144 µM); against Staphylococcus aureus, 50 µg/mL (≈ 144 µM); against Enterococcus faecalis, 25 µg/mL (≈ 72.2 µM); in the experiment on Escherichia coli, 50 µg/mL (≈ 144 µM).
Consider `N#C/C(=C/c1ccc(Cl)c(Cl)c1)CNC(=S)Nc1ccccc1`, for which the MIC is 3.12 µg/mL (≈ 8.61 µM) against Klebsiella pneumoniae; 25 µg/mL (≈ 69 µM) against Pseudomonas aeruginosa; 1.56 µg/mL (≈ 4.31 µM) in the experiment with Staphylococcus aureus; 3.12 µg/mL (≈ 8.61 µM) against Enterococcus faecalis; 1.56 µg/mL (≈ 4.31 µM) against Escherichia coli.
With `N=c1c(Cc2cccs2)c[nH]c(=O)n1-c1ccc(Cl)cc1`, the MIC with Klebsiella pneumoniae, with Pseudomonas aeruginosa, against Staphylococcus aureus, against Enterococcus faecalis and against Escherichia coli was > 50 µg/mL in each case.
As for `Cc1ccc(-n2c(=O)[nH]cc(Cc3ccccc3Cl)c2=N)cc1Cl`, the minimal inhibitory concentration (MIC) was > 50 µg/mL against Klebsiella pneumoniae; 50 µg/mL (≈ 139 µM) in the experiment on Pseudomonas aeruginosa; 50 µg/mL (≈ 139 µM) with Staphylococcus aureus; 50 µg/mL (≈ 139 µM) against Enterococcus faecalis; 50 µg/mL (≈ 139 µM) in the experiment with Escherichia coli.
In the case of `N=c1c(Cc2ccccc2Cl)c[nH]c(=O)n1-c1ccc(Cl)cc1Cl`, the minimal inhibitory concentration (MIC) against Klebsiella pneumoniae is 50 µg/mL (≈ 131 µM); in the experiment on Pseudomonas aeruginosa, > 50 µg/mL; against Staphylococcus aureus it was > 50 µg/mL; with Enterococcus faecalis, > 50 µg/mL; in the experiment on Escherichia coli it was > 50 µg/mL.
In the case of `N#C/C(=C/c1ccccc1Cl)CNC(=O)Nc1ccc(Cl)cc1`, the MIC in the experiment with Klebsiella pneumoniae, against Pseudomonas aeruginosa, in the experiment with Staphylococcus aureus, in the experiment on Enterococcus faecalis and in the experiment on Escherichia coli was > 50 µg/mL throughout.
Turning to `Cc1ccc(NC(=O)NC/C(C#N)=C\c2ccccc2Cl)cc1Cl`, the MIC in the experiment on Klebsiella pneumoniae, with Pseudomonas aeruginosa, in the experiment on Staphylococcus aureus, against Enterococcus faecalis and in the experiment on Escherichia coli was > 50 µg/mL in each case.
Consider `N#C/C(=C/c1ccc(Cl)c(Cl)c1)CNC(=O)Nc1ccc(Cl)cc1`, for which the minimum inhibitory concentration (MIC) with Klebsiella pneumoniae, in the experiment on Pseudomonas aeruginosa, with Staphylococcus aureus, with Enterococcus faecalis and against Escherichia coli was > 50 µg/mL in each case.
As to `CCOc1ccc(NC(=O)N(Cc2ccccc2)CC(C#N)C(O)c2ccccc2Cl)cc1` (centres undefined), the MIC with Klebsiella pneumoniae, against Pseudomonas aeruginosa, against Staphylococcus aureus, against Enterococcus faecalis and against Escherichia coli was > 50 µg/mL in each case.
Take `N=c1c(Cc2ccccc2Cl)c[nH]c(=O)n1-c1ccc(Cl)c(Cl)c1`: the minimum inhibitory concentration (MIC) with Klebsiella pneumoniae is > 50 µg/mL; against Pseudomonas aeruginosa, > 50 µg/mL; against Staphylococcus aureus, > 50 µg/mL; in the experiment with Enterococcus faecalis, 50 µg/mL (≈ 131 µM); against Escherichia coli it was 50 µg/mL (≈ 131 µM).
Regarding `N#C/C(=C/c1ccc(Cl)c(Cl)c1)CNC(=O)Nc1ccc(Cl)cc1Cl`, the minimum inhibitory concentration (MIC) in the experiment with Klebsiella pneumoniae was > 50 µg/mL; with Pseudomonas aeruginosa, > 50 µg/mL; in the experiment with Staphylococcus aureus it was > 50 µg/mL; in the experiment with Enterococcus faecalis, > 50 µg/mL; against Escherichia coli it was 6.25 µg/mL (≈ 15.1 µM).
Regarding `N=C1CCNC(=O)N1c1ccc(Cl)cc1Cl`, the MIC came to 50 µg/mL (≈ 194 µM) with Klebsiella pneumoniae; 50 µg/mL (≈ 194 µM) in the experiment on Pseudomonas aeruginosa; 50 µg/mL (≈ 194 µM) in the experiment on Staphylococcus aureus; 50 µg/mL (≈ 194 µM) in the experiment on Enterococcus faecalis; 25 µg/mL (≈ 96.9 µM) with Escherichia coli.
Take `COC(c1ccccc1)C(C#N)CN(Cc1ccccc1)C(=O)Nc1ccc(Cl)c(Cl)c1` (centres undefined): the MIC in the experiment with Klebsiella pneumoniae was 3.12 µg/mL (≈ 6.66 µM); against Pseudomonas aeruginosa, 50 µg/mL (≈ 107 µM); against Staphylococcus aureus, 3.12 µg/mL (≈ 6.66 µM); in the experiment with Enterococcus faecalis it was 6.25 µg/mL (≈ 13.3 µM); against Escherichia coli, 3.12 µg/mL (≈ 6.66 µM).
`N=c1c(Cc2ccc(Cl)c(Cl)c2)c[nH]c(=O)n1-c1ccc(Cl)cc1`: the minimal inhibitory concentration (MIC) against Klebsiella pneumoniae, against Pseudomonas aeruginosa, in the experiment on Staphylococcus aureus, against Enterococcus faecalis and in the experiment with Escherichia coli was > 50 µg/mL each time.
`N#C/C(=C/c1ccccc1)CNC(=O)Nc1ccc(Cl)c(Cl)c1`: the minimum inhibitory concentration (MIC) in the experiment with Klebsiella pneumoniae, in the experiment with Pseudomonas aeruginosa, against Staphylococcus aureus, in the experiment with Enterococcus faecalis and against Escherichia coli was > 50 µg/mL throughout.
Consider `N#C/C(=C/c1cccs1)CNC(=O)Nc1ccc(Cl)cc1Cl`, for which the MIC in the experiment with Klebsiella pneumoniae, against Pseudomonas aeruginosa, with Staphylococcus aureus, in the experiment with Enterococcus faecalis and with Escherichia coli was > 50 µg/mL throughout.
For `CCn1cc(C(=O)O)c(=O)c2cc(F)c(N3CCNCC3)cc21` [NORFLOXACIN], the MIC stood at 0.36 µg/mL (≈ 1.13 µM) in the experiment with Klebsiella pneumoniae; 0.78 µg/mL (≈ 2.44 µM) with Pseudomonas aeruginosa; 0.3 µg/mL (≈ 0.939 µM) in the experiment on Staphylococcus aureus; 0.78 µg/mL (≈ 2.44 µM) in the experiment with Enterococcus faecalis; 0.36 µg/mL (≈ 1.13 µM) with Escherichia coli.
`N#C/C(=C/c1ccccc1)CNC(=O)Nc1ccc(Cl)cc1Cl`: the minimum inhibitory concentration (MIC) against Klebsiella pneumoniae was > 50 µg/mL; with Pseudomonas aeruginosa, > 50 µg/mL; with Staphylococcus aureus, > 50 µg/mL; in the experiment on Enterococcus faecalis it was > 50 µg/mL; in the experiment on Escherichia coli it was 50 µg/mL (≈ 144 µM).
In the case of `N=c1c(Cc2ccccc2)c[nH]c(=O)n1-c1ccc(Cl)c(Cl)c1`, the MIC in the experiment with Klebsiella pneumoniae, with Pseudomonas aeruginosa, in the experiment with Staphylococcus aureus, in the experiment on Enterococcus faecalis and in the experiment on Escherichia coli was 50 µg/mL (≈ 144 µM) throughout.
Regarding `N#CC(CN(Cc1ccccc1)C(=O)Nc1ccc(Cl)c(Cl)c1)C(O)c1ccccc1` (centres undefined), the MIC with Klebsiella pneumoniae, against Pseudomonas aeruginosa, in the experiment with Staphylococcus aureus, against Enterococcus faecalis and in the experiment with Escherichia coli was > 50 µg/mL in each case.
Take `N#C/C(=C/c1ccccc1Cl)CNC(=O)Nc1ccc(Cl)c(Cl)c1`: the minimum inhibitory concentration (MIC) with Klebsiella pneumoniae is > 50 µg/mL; against Pseudomonas aeruginosa, > 50 µg/mL; with Staphylococcus aureus it was > 50 µg/mL; in the experiment with Enterococcus faecalis, > 50 µg/mL; against Escherichia coli, 1.56 µg/mL (≈ 4.1 µM).
For the compound `N#CC(CNC(=O)Nc1ccc(Cl)cc1Cl)C(O)c1ccccc1` (centres undefined), the minimum inhibitory concentration (MIC) in the experiment with Klebsiella pneumoniae, against Pseudomonas aeruginosa, with Staphylococcus aureus, in the experiment on Enterococcus faecalis and with Escherichia coli was > 50 µg/mL in each case.
In the case of `N=c1c(Cc2cccs2)c[nH]c(=O)n1-c1ccc(Cl)cc1Cl`, the minimum inhibitory concentration (MIC) was > 50 µg/mL in the experiment with Klebsiella pneumoniae; > 50 µg/mL in the experiment on Pseudomonas aeruginosa; > 50 µg/mL against Staphylococcus aureus; > 50 µg/mL with Enterococcus faecalis; 50 µg/mL (≈ 142 µM) in the experiment on Escherichia coli.
For `N=c1c(Cc2ccc(Cl)c(Cl)c2)c[nH]c(=O)n1-c1ccc(Cl)cc1Cl`, the MIC in the experiment with Klebsiella pneumoniae worked out at 3.12 µg/mL (≈ 7.52 µM); against Pseudomonas aeruginosa, 25 µg/mL (≈ 60.2 µM); with Staphylococcus aureus, 3.12 µg/mL (≈ 7.52 µM); in the experiment with Enterococcus faecalis it was 3.12 µg/mL (≈ 7.52 µM); in the experiment with Escherichia coli, 3.12 µg/mL (≈ 7.52 µM).
Regarding `N#C/C(=C/c1ccccc1Cl)CNC(=O)Nc1ccc(Cl)cc1Cl`, the MIC in the experiment on Klebsiella pneumoniae, against Pseudomonas aeruginosa, in the experiment with Staphylococcus aureus, with Enterococcus faecalis and in the experiment on Escherichia coli was > 50 µg/mL each time.
Consider `N=c1c(Cc2ccccc2Cl)c[nH]c(=O)n1-c1ccc(Cl)cc1`, for which the MIC with Klebsiella pneumoniae, in the experiment on Pseudomonas aeruginosa, against Staphylococcus aureus, in the experiment on Enterococcus faecalis and in the experiment on Escherichia coli was > 50 µg/mL throughout.
For `Nc1c(Cc2ccccc2Cl)cnc(=S)n1-c1ccccc1`, the MIC with Klebsiella pneumoniae is > 50 µg/mL; in the experiment on Pseudomonas aeruginosa it was > 50 µg/mL; with Staphylococcus aureus, > 50 µg/mL; against Enterococcus faecalis, 25 µg/mL (≈ 76.3 µM); with Escherichia coli, > 50 µg/mL.
With `N#C/C(=C/c1ccccc1)CNC(=S)Nc1ccccc1`, the MIC in the experiment on Klebsiella pneumoniae, with Pseudomonas aeruginosa, in the experiment with Staphylococcus aureus, with Enterococcus faecalis and against Escherichia coli was 50 µg/mL (≈ 170 µM) in each case.
In the case of `CC1(C)S[C@@H]2[C@H](NC(=O)[C@H](N)c3ccccc3)C(=O)N2[C@H]1C(=O)O` [AMPICILLIN], the minimal inhibitory concentration (MIC) with Klebsiella pneumoniae turned out to be 0.01 µg/mL (≈ 0.0286 µM); with Pseudomonas aeruginosa, 50 µg/mL (≈ 143 µM); in the experiment on Staphylococcus aureus, 0.09 µg/mL (≈ 0.258 µM); against Enterococcus faecalis, 0.02 µg/mL (≈ 0.0572 µM).
